Source: ChEMBL document CHEMBL3393003, “1,2,3,9b-Tetrahydro-5H-imidazo[2,1-a]isoindol-5-ones as a new class of respiratory syncytial virus (RSV) fusion inhibitors. Part 2: identification of BTA9881 as a preclinical candidate” (Bioorg Med Chem Lett, 2015)
Converted amounts (≈) assume the structure as drawn. The source made the active and inactive calls. No cut-off for these calls is given here.

How the values were obtained:
[1] = test system: Respiratory syncytial virus; experiment: Antiviral activity against respiratory syncytial virus A2 by plaque reduction assay; format: functional, organism-based
[2] = Plasma clearance in Sprague-Dawley rat at 8.8 mg/kg, iv; format: ADME, organism-based; parameters: dose 8.8 mg/kg, route intravenous
[3] = Lipophilicity, log D of the compound at pH 7.4 by chromatography; format: physicochemical; conditions: buffer
Procedure, shortened: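 Effective logD measured chromatographically on an LC-ABZ column, octanol-saturated mobile phase at pH 7.4.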

[4] = test system: Respiratory syncytial virus; experiment: Antiviral activity against respiratory syncytial virus A2 assessed as inhibition of early virus replication cycle by time of addition assay; format: functional, organism-based
[5] = Apparent volume of distribution in Sprague-Dawley rat at 8.8 mg/kg, iv; format: ADME, organism-based; parameters: dose 8.8 mg/kg, route intravenous; conditions: in vivo, read-out: Vz
[6] = test system: Respiratory syncytial virus; experiment: Resistance index, ratio of EC50 for VP-14637 resistant respiratory syncytial virus Long expressing F protein D489Y mutant to EC50 for wild type Respiratory syncytial virus Long
[7] = test system: Respiratory syncytial virus; experiment: Antiviral activity against respiratory syncytial virus Long infected in human Hep2 cells assessed as reduction in virus-induced cytopathic effect after 5 days by MTT assay; format: functional, organism-based; conditions: HEp-2, 120 h
[8] = test system: Respiratory syncytial virus; experiment: Antiviral activity against respiratory syncytial virus B1 infected in human Hep2 cells assessed as reduction in virus-induced cytopathic effect after 5 days by MTT assay; format: functional, organism-based; conditions: B1, HEp-2, 120 h
[9] = test system: Respiratory syncytial virus; experiment: Antiviral activity against respiratory syncytial virus A2 infected in human Hep2 cells assessed as reduction in virus-induced cytopathic effect after 5 days by MTT assay; format: functional, organism-based; conditions: A2, HEp-2, 120 h
Procedure, shortened: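 HEp2 cells (1.0 × 10⁴/well) infected at low moi (RSV A2 at moi 0.01) and added to serial compound dilutions; incubated 5 days at 37 °C, 5% CO₂. CPE read by MTT (1 mg/ml) metabolism after 2 h incubation.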

[10] = test system: Respiratory syncytial virus; experiment: Resistance index, ratio of EC50 for drug resistant respiratory syncytial virus Long expressing F protein Q494L mutant to EC50 for wild type Respiratory syncytial virus Long
[11] = test system: Respiratory syncytial virus; experiment: Resistance index, ratio of EC50 for drug resistant respiratory syncytial virus B1 expressing F protein L141F mutant to EC50 for wild type Respiratory syncytial virus B1; format: functional
[12] = test system: Respiratory syncytial virus; experiment: Antiviral activity against respiratory syncytial virus A2 by yield reduction assay; format: functional, organism-based
[13] = Kinetic solubility in isotonic phosphate buffer at pH 6.5 by nephelometry; format: physicochemical; conditions: read-out: Kinetic_solubility
Procedure, shortened: (§1)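 Compound dissolved in DMSO and added to 0.01 M HCl (pH 2) or pH 6.5 isotonic phosphate buffer, 1% final DMSO. Solubility range determined by nephelometry.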

[14] = Cmax in Sprague-Dawley rat at 19 mg/kg, po; format: ADME, organism-based; parameters: dose 19 mg/kg, route oral; conditions: in vivo
Procedure, shortened: (§2)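 Male Sprague Dawley rats, n = 2, oral dose as suspension in hydroxypropylmethylcellulose, in carboxymethylcellulose, or in 0.5% HPMC/0.5% benzyl alcohol/0.4% Tween80. Cmax (µM), T1/2 and F (%) derived from plasma levels.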

[15] = Kinetic solubility in 0.01M HCl buffer at pH 2.0 by nephelometry; format: physicochemical; conditions: read-out: Kinetic_solubility; procedure, shortened: as §1
[16] = Oral bioavailability in Sprague-Dawley rat at 19 mg/kg; format: ADME, organism-based; conditions: in vivo; procedure, shortened: as §2
[17] = Elimination half life in Sprague-Dawley rat at 19 mg/kg, po; format: ADME, organism-based; parameters: dose 19 mg/kg, route oral; conditions: in vivo, read-out: beta t1/2 (converted); procedure, shortened: as §2
[18] = Oral bioavailability in dog; format: ADME, organism-based, Canis lupus familiaris; conditions: in vivo
[19] = Elimination half life in Sprague-Dawley rat at 8.8 mg/kg, iv; format: ADME, organism-based; parameters: dose 8.8 mg/kg, route intravenous; conditions: in vivo, read-out: beta t1/2 (converted)
[20] = Cmax in Sprague-Dawley rat at 20 mg/kg, po; format: ADME, organism-based; parameters: dose 20 mg/kg, route oral; conditions: in vivo; procedure, shortened: as §2
[21] = Apparent volume of distribution in Sprague-Dawley rat at 1.1 mg/kg, iv; format: ADME, organism-based; parameters: dose 1.1 mg/kg, route intravenous; conditions: in vivo, read-out: Vz
[22] = Elimination half life in Sprague-Dawley rat at 1.1 mg/kg, iv; format: ADME, organism-based; parameters: dose 1.1 mg/kg, route intravenous; conditions: in vivo, read-out: beta t1/2 (converted)
[23] = test system: Respiratory syncytial virus; experiment: Potency shift index, ratio of EC50 for respiratory syncytial virus A2 infected in human Hep2 in presence of 1.5 mg/mL Alpha-1-acid glycoprotein to EC50 for respiratory syncytial virus A2 infected in human Hep2 in absence of Alpha-1-acid glycoprotein; format: functional
[24] = Oral bioavailability in Sprague-Dawley rat at 20 mg/kg; format: ADME, organism-based; conditions: in vivo; procedure, shortened: as §2
[25] = Cytotoxicity against human Hep2 cells assessed as reduction in cell viability after 5 days by MTT assay; format: cell-based, HEp-2
Procedure, shortened: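 Uninfected HEp2 cells (1.0 × 10⁴/well) exposed to serial compound dilutions for 5 days at 37 °C, 5% CO₂. Viability read by MTT (1 mg/ml) metabolism after 2 h incubation.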

[26] = Elimination half life in Sprague-Dawley rat at 20 mg/kg, po; format: ADME, organism-based; parameters: dose 20 mg/kg, route oral; conditions: in vivo, read-out: beta t1/2 (converted); procedure, shortened: as §2
[27] = Plasma clearance in Sprague-Dawley rat at 1.1 mg/kg, iv; format: ADME, organism-based; parameters: dose 1.1 mg/kg, route intravenous
[28] = Cmax in Sprague-Dawley rat at 21 mg/kg, po; format: ADME, organism-based; parameters: dose 21 mg/kg, route oral; conditions: in vivo
Procedure, shortened: (§3)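 Male Sprague Dawley rats, n = 2, oral dose as suspension with carboxymethylcellulose. Cmax (µM), T1/2 and F (%) derived from plasma levels.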

[29] = Oral bioavailability in Sprague-Dawley rat at 21 mg/kg; format: ADME, organism-based; conditions: in vivo; procedure, shortened: as §3
[30] = Half life in Sprague-Dawley rat at 21 mg/kg, po; format: ADME, organism-based; parameters: dose 21 mg/kg, route oral; conditions: in vivo; procedure, shortened: as §3
[31] = Elimination half life in Sprague-Dawley rat at 2.1 mg/kg, iv; format: ADME, organism-based; parameters: dose 2.1 mg/kg, route intravenous; conditions: in vivo, read-out: beta t1/2 (converted)
Procedure, shortened: (§4)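 Male Sprague Dawley rats given one IV dose. 3.1 mg/kg: n = 1, in 40% propylene glycol, 10% ethanol and 0.4% Tween80 in water. 2.1 mg/kg: n = 2, in 20 mM citrate (pH 2.6) with 5% glucose and 10% DMSO. Total clearance, Vz and T1/2 derived from plasma levels.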

[32] = Total clearance in Sprague-Dawley rat at 2.1 mg/kg, iv; format: ADME, organism-based; parameters: dose 2.1 mg/kg, route intravenous; conditions: in vivo; procedure, shortened: as §4
[33] = Apparent volume of distribution in Sprague-Dawley rat at 2.1 mg/kg, iv; format: ADME, organism-based; parameters: dose 2.1 mg/kg, route intravenous; conditions: in vivo, read-out: Vz; procedure, shortened: as §4
[34] = Apparent volume of distribution in Sprague-Dawley rat at 3.1 mg/kg, iv; format: ADME, organism-based; parameters: dose 3.1 mg/kg, route intravenous; conditions: in vivo, read-out: Vz; procedure, shortened: as §4
[35] = Cmax in Sprague-Dawley rat at 18 mg/kg, po; format: ADME, organism-based; parameters: dose 18 mg/kg, route oral; conditions: in vivo; procedure, shortened: as §3
[36] = Half life in Sprague-Dawley rat at 18 mg/kg, po; format: ADME, organism-based; parameters: dose 18 mg/kg, route oral; conditions: in vivo; procedure, shortened: as §3
[37] = Elimination half life in Sprague-Dawley rat at 3.1 mg/kg, iv; format: ADME, organism-based; parameters: dose 3.1 mg/kg, route intravenous; conditions: in vivo, read-out: beta t1/2 (converted); procedure, shortened: as §4
[38] = Total clearance in Sprague-Dawley rat at 3.1 mg/kg, iv; format: ADME, organism-based; parameters: dose 3.1 mg/kg, route intravenous; conditions: in vivo; procedure, shortened: as §4
[39] = Oral bioavailability in Sprague-Dawley rat at 18 mg/kg; format: ADME, organism-based; conditions: in vivo; procedure, shortened: as §3

Q: For O=C(c1cccnc1)N1CCN2C(=O)c3ccncc3[C@]12c1ccc(Cl)cc1 [BTA-9881], which Activity [1] is on record?
A: Its Activity is “Active”.

Q: And the clearance [2]?
A: Its clearance is 4.5 mL/min/kg.

Q: And the chromatographic logD [3]?
A: The chromatographic logD was 2.1.

Q: And the Activity [4]?
A: Its Activity is “Active”.

Q: What about the Vd [5] of the same compound?
A: The Vd was 1.7 L/kg.

Q: What about the “Ratio EC50” value [6] of the same compound?
A: The value was >1800.

Q: And the EC50 [7]?
A: Its EC50 is 59 nM.

Q: And the EC50 [8]?
A: The EC50 was 160 nM.

Q: And the EC50 [9]?
A: The EC50 was 48 nM.

Q: What about the “Ratio EC50” value [10] of the same compound?
A: The value was 40.

Q: And the “Ratio EC50” value [11]?
A: Its value is >100.

Q: And the Activity [12]?
A: Its Activity is “Active”.

Q: What about the solubility kinetic [13] of the same compound?
A: The solubility kinetic was 50 µg/mL (≈ 128 µM).

Q: What about the Cmax [14] of the same compound?
A: Its Cmax is 23 µM.

Q: What about the solubility kinetic [15] of the same compound?
A: Its solubility kinetic is > 100 µg/mL.

Q: What about the bioavailability [16] of the same compound?
A: Its bioavailability is 100%.

Q: And the half-life [17]?
A: The half-life was 4.5 h.

Q: What about the bioavailability [18] of the same compound?
A: The bioavailability was 100%.

Q: What about the half-life [19] of the same compound?
A: Its half-life is 4.5 h.

Q: For O=C(c1ccco1)N1CCN2C(=O)c3ccncc3C12c1ccc(Cl)cc1 (racemic), which Cmax [20] is on record?
A: Its Cmax is 0.44 µM.

Q: And the chromatographic logD [3]?
A: The chromatographic logD was 2.8.

Q: And the Vd [21]?
A: Its Vd is 8.7 L/kg.

Q: What about the half-life [22] of the same compound?
A: Its half-life is 2.4 h.

Q: What about the EC50 [7] of the same compound?
A: Its EC50 is 370 nM.

Q: And the “Ratio EC50” value [23]?
A: Its value is 3.6.

Q: And the bioavailability [24]?
A: The bioavailability was 21%.

Q: And the CC50 at 120 h [25]?
A: The CC50 at 120 h was > 19000 nM.

Q: And the EC50 [8]?
A: Its EC50 is 170 nM.

Q: And the EC50 [9]?
A: Its EC50 is 120 nM.

Q: And the half-life [26]?
A: Its half-life is 2.8 h.

Q: And the clearance [27]?
A: The clearance was 79 mL/min/kg.

Q: And the solubility kinetic [13]?
A: The solubility kinetic was > 100 µg/mL.

Q: And the solubility kinetic [15]?
A: Its solubility kinetic is 50 µg/mL (≈ 132 µM).

Q: With O=C(c1ccc(F)nc1)N1CCN2C(=O)c3cc[n+]([O-])cc3C12c1ccc(Cl)cc1 (racemic) as the compound, how does the Cmax [28] read?
A: Its Cmax is 2.5 µM.

Q: What about the bioavailability [29] of the same compound?
A: The bioavailability was 85%.

Q: And the half-life [30]?
A: The half-life was 20 h.

Q: What about the CC50 at 120 h [25] of the same compound?
A: Its CC50 at 120 h is > 17000 nM.

Q: And the half-life [31]?
A: Its half-life is 1.7 h.

Q: And the EC50 [9]?
A: Its EC50 is 150 nM.

Q: And the clearance [32]?
A: Its clearance is 7.9 mL/min/kg.

Q: What about the Vd [33] of the same compound?
A: Its Vd is 1.2 L/kg.

Q: Which Vd [34] does the source give for Cn1cc(C(=O)N2CCN3C(=O)c4cc[n+]([O-])cc4[C@@]32c2ccc(Cl)cc2)c(C(F)(F)F)n1 here?
A: Its Vd is 2.1 L/kg.

Q: And the Cmax [35]?
A: The Cmax was 9.3 µM.

Q: What about the CC50 at 120 h [25] of the same compound?
A: Its CC50 at 120 h is > 5000 nM.

Q: And the half-life [36]?
A: Its half-life is 11 h.

Q: What about the EC50 [9] of the same compound?
A: Its EC50 is 10 nM.

Q: And the half-life [37]?
A: The half-life was 11 h.

Q: And the clearance [38]?
A: Its clearance is 2.2 mL/min/kg.

Q: And the bioavailability [39]?
A: Its bioavailability is 57%.
